Reference: paper PMC12714840 (Nature Communications, 2025)

What was measured:
GPR99/OXGR1 Y92A = GPR99/OXGR1 Y92A (Homo sapiens, UniProt Q96P68, Y92A); assay: IP-one accumulation assay, Y92A mutant; format: cell-based; settings: Y92A vs WT; oxoglutarate stimulation
Human GPR99 (wild-type) = Human GPR99 (wild-type) (Homo sapiens, UniProt Q96P68); assay: IP-one accumulation assay, wild-type receptor; format: cell-based; settings: WT
GPR99/OXGR1 = GPR99/OXGR1 (Homo sapiens, UniProt Q96P68); settings: oxoglutarate for GPR99/OXGR1; no reference given; cited from earlier work
GPR99 = GPR99 (Homo sapiens, UniProt Q96P68); settings: GPR99 recognition of oxoglutarate; cited from earlier work
Human GPR99 (WT) = Human GPR99 (WT) (Homo sapiens, UniProt Q96P68); assay: cAMP inhibition assay; format: cell-based
How it was run: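 HeLa cells transiently expressing human GPR99 for 24 h, pretreated 12 h at 37 °C with 250 ng/mL PTX or vehicle. Cells harvested in HBSS with 5 mM HEPES, 0.1% BSA and 0.5 mM IBMX, then stimulated 30 min with varying ligand concentrations plus 2.5 μM forskolin. cAMP read by LANCE Ultra kit. Data are % of maximal response, mean ± SEM, ≥3 independent experiments; EC50 from three-parameter curve fit.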

GPR99/OXGR1 K32A = GPR99/OXGR1 K32A (Homo sapiens, UniProt Q96P68, K32A); assay: IP-one accumulation assay, K32A mutant; format: cell-based; settings: K32A vs WT; oxoglutarate stimulation
GPR99/OXGR1 C141A = GPR99/OXGR1 C141A (Homo sapiens, UniProt Q96P68, C141A); assay: IP-one accumulation assay, C141A mutant; format: cell-based; settings: C141A vs WT
GPR99/OXGR1 R148A = GPR99/OXGR1 R148A (Homo sapiens, UniProt Q96P68, R148A); assay: IP-one accumulation assay, R148A mutant; format: cell-based; settings: R148A vs WT
[1] = 250 ng/mL PTX pretreatment 12 h

Compound | increase in EC50 (IP1 accumulation) (GPR99/OXGR1 Y92A) | maximum response (Emax), IP1 accumulation (GPR99/OXGR1 Y92A) | IP1 accumulation (PLC pathway downstream of Gq) (Human GPR99 (wild-type); HeLa) | affinity (Kd) (GPR99/OXGR1) | EC50 (GPR99) | cAMP reduction downstream of Gi coupling (Human GPR99 (WT); HeLa, 2.5 μM forskolin) | increase in EC50 (IP1 accumulation) (GPR99/OXGR1 K32A) | maximum response (Emax), IP1 accumulation (GPR99/OXGR1 K32A) | effect of alanine substitution on oxoglutarate-induced receptor activation (IP1) (GPR99/OXGR1 C141A) | effect of alanine substitution on oxoglutarate-induced receptor activation (IP1) (GPR99/OXGR1 R148A) | effect on LTE4-induced IP1 accumulation (Human GPR99 (wild-type); [1]) | effect on cAMP response elicited by LTE4 (Human GPR99 (WT); [1])
O=C(O)CCC(=O)C(=O)O [oxoglutarate, 2-oxoglutarate] | more than 100 fold | remained unchanged | increased IP1 accumulation | hundreds of micromolar | ~200 µM | failed to stimulate cAMP reduction | more than 100 fold | remained unchanged | little effect | little effect |  | 
pertussis toxin [PTX] |  |  |  |  |  |  |  |  |  |  | without affecting IP1 accumulation | abrogated
